≈ marks a conversion by molar mass, not a printed value.
Key:
Candida albicans [1] = experiment: Antifungal activity against Candida albicans; format: functional
Summary of the method: (§1)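 Agar dilution MIC. Twofold serial drug dilutions in yeast nitrogen base medium with 1% dextrose, 0.15% asparagine and 1.5% agar. Agar surfaces inoculated using a Steers multiple inocula replicator, then incubated at 35 °C for 24-48 h. MIC was recorded as the lowest concentration inhibiting visible growth. Amphotericin B, miconazole and nystatin served as controls.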

Candida tropicalis [2] = experiment: Antifungal activity against Candida tropicalis; format: functional; summary of the method: as §1
Candida parapsilosis = experiment: Antifungal activity against Candida parapsilosis; format: functional; summary of the method: as §1
Trichophyton benhamiae [3] = experiment: Antifungal activity against Trichophyton mentagrophytes; format: functional, trychophyton mentagrophytes; summary of the method: as §1
Aspergillus niger [4] = experiment: Antifungal activity against Aspergillus niger; Range is 16-32; format: functional; summary of the method: as §1
Trichophyton rubrum [5] = experiment: Antifungal activity against Trichophyton rubrum; format: functional; summary of the method: as §1
Kluyveromyces marxianus [6] = experiment: Antifungal activity against Candida pseudotropicalis; format: functional; summary of the method: as §1
Aspergillus niger [7] = experiment: Antifungal activity against Aspergillus niger; format: functional; summary of the method: as §1
Mucor fragilis = experiment: Antifungal activity against Mucor fragilis; format: functional; summary of the method: as §1
Candida albicans [8] = experiment: Antifungal activity against Candida stellatoidea; format: functional; summary of the method: as §1
Diutina rugosa = experiment: Antifungal activity against Candida rugosa; format: functional; summary of the method: as §1
Candida albicans [9] = experiment: Antifungal activity against Candida albicans; Range is 64-128; format: functional; summary of the method: as §1
Trichophyton rubrum [10] = experiment: Antifungal activity against Trichophyton rubrum; Range is 4-8; format: functional; summary of the method: as §1
Aspergillus niger [11] = experiment: Antifungal activity against Aspergillus niger; Range is 64-128; format: functional; summary of the method: as §1
Kluyveromyces marxianus [12] = experiment: Antifungal activity against Candida pseudotropicalis; Range is 8-16; format: functional; summary of the method: as §1
Candida albicans [13] = experiment: Antifungal activity against Candida albicans; Range is 16-32; format: functional; summary of the method: as §1
Candida albicans [14] = experiment: Antifungal activity against Candida albicans; Range is 8-16; format: functional; summary of the method: as §1
Aspergillus niger [15] = experiment: Antifungal activity against Aspergillus niger; Range is 32-64; format: functional; summary of the method: as §1
Candida tropicalis [16] = experiment: Antifungal activity against Candida tropicalis; Range is 8-32; format: functional; summary of the method: as §1
Trichophyton benhamiae [17] = experiment: Antifungal activity against Trichophyton mentagrophytes; Range is 16-32; format: functional; settings: trychophyton mentagrophytes

Compound	MIC (Candida albicans [1])	MIC (Candida tropicalis [2])	MIC (Candida parapsilosis; Lodderomyces parapsilosis)	MIC (Trichophyton benhamiae [3])	MIC (Trichophyton rubrum [5])	MIC (Kluyveromyces marxianus [6])	MIC (Aspergillus niger [7])	MIC (Mucor fragilis)	MIC (Candida albicans [8])	MIC (Diutina rugosa)	further results
c1cnc2nncnc2c1	64 µg/mL (≈ 484 µM)	64 µg/mL (≈ 484 µM)	32 µg/mL (≈ 242 µM)	32 µg/mL (≈ 242 µM)	32 µg/mL (≈ 242 µM)	32 µg/mL (≈ 242 µM)					MIC (Aspergillus niger [4]): 16 µg/mL (≈ 121 µM)
Cc1cc2nnc(-c3ccc(F)cc3)nc2c(C)n1	128 µg/mL (≈ 503 µM)	128 µg/mL (≈ 503 µM)		64 µg/mL (≈ 252 µM)	64 µg/mL (≈ 252 µM)	128 µg/mL (≈ 503 µM)	128 µg/mL (≈ 503 µM)	64 µg/mL (≈ 252 µM)	> 128 µg/mL	> 128 µg/mL	
C(=C\N1CCCCC1)/c1nnc2ccncc2n1		128 µg/mL (≈ 530 µM)	128 µg/mL (≈ 530 µM)	16 µg/mL (≈ 66.3 µM)		128 µg/mL (≈ 530 µM)					MIC (Candida albicans [9]): 64 µg/mL (≈ 265 µM); MIC (Trichophyton rubrum [10]): 4 µg/mL (≈ 16.6 µM); MIC (Aspergillus niger [11]): 64 µg/mL (≈ 265 µM)
FC(F)(F)c1nnc2ccncc2n1		32 µg/mL (≈ 160 µM)					32 µg/mL (≈ 160 µM)	8 µg/mL (≈ 40 µM)	16 µg/mL (≈ 80 µM)	16 µg/mL (≈ 80 µM)	MIC (Kluyveromyces marxianus [12]): 8 µg/mL (≈ 40 µM); MIC (Candida albicans [13]): 16 µg/mL (≈ 80 µM)
COc1cc(-c2nnc3ccncc3n2)cc(OC)c1OC		128 µg/mL (≈ 429 µM)				64 µg/mL (≈ 215 µM)	128 µg/mL (≈ 429 µM)	128 µg/mL (≈ 429 µM)	128 µg/mL (≈ 429 µM)	128 µg/mL (≈ 429 µM)	MIC (Candida albicans [9]): 64 µg/mL (≈ 215 µM)
Cc1nc(C)c2nc(-c3ccc(F)cc3)nnc2c1N	> 128 µg/mL	> 128 µg/mL	> 128 µg/mL	128 µg/mL (≈ 475 µM)	128 µg/mL (≈ 475 µM)		> 128 µg/mL	128 µg/mL (≈ 475 µM)	> 128 µg/mL	> 128 µg/mL	
c1ccc(OCc2nnc3ccncc3n2)cc1		16 µg/mL (≈ 67.2 µM)						4 µg/mL (≈ 16.8 µM)	16 µg/mL (≈ 67.2 µM)	8 µg/mL (≈ 33.6 µM)	MIC (Kluyveromyces marxianus [12]): 8 µg/mL (≈ 33.6 µM); MIC (Candida albicans [14]): 8 µg/mL (≈ 33.6 µM); MIC (Aspergillus niger [4]): 16 µg/mL (≈ 67.2 µM)
CN(C)/C=C/c1nnc2ccncc2n1	64 µg/mL (≈ 318 µM)	128 µg/mL (≈ 636 µM)				128 µg/mL (≈ 636 µM)		64 µg/mL (≈ 318 µM)	16 µg/mL (≈ 79.5 µM)	16 µg/mL (≈ 79.5 µM)	MIC (Aspergillus niger [11]): 64 µg/mL (≈ 318 µM)
Cc1nnc2c(cnc3ccccc32)n1	32 µg/mL (≈ 163 µM)	32 µg/mL (≈ 163 µM)	32 µg/mL (≈ 163 µM)	32 µg/mL (≈ 163 µM)	32 µg/mL (≈ 163 µM)	32 µg/mL (≈ 163 µM)					MIC (Aspergillus niger [4]): 16 µg/mL (≈ 81.5 µM)
c1ccc2c3c(cnc2c1)NC1(CCCCC1)N=N3	128 µg/mL (≈ 507 µM)	128 µg/mL (≈ 507 µM)	128 µg/mL (≈ 507 µM)	64 µg/mL (≈ 254 µM)	64 µg/mL (≈ 254 µM)	128 µg/mL (≈ 507 µM)	128 µg/mL (≈ 507 µM)				
c1ccc(-c2nnc3ccccc3n2)cc1	64 µg/mL (≈ 309 µM)	128 µg/mL (≈ 618 µM)			64 µg/mL (≈ 309 µM)	128 µg/mL (≈ 618 µM)	128 µg/mL (≈ 618 µM)		128 µg/mL (≈ 618 µM)	128 µg/mL (≈ 618 µM)	
Cc1nnc2ncccc2n1	128 µg/mL (≈ 876 µM)	128 µg/mL (≈ 876 µM)	64 µg/mL (≈ 438 µM)	128 µg/mL (≈ 876 µM)	128 µg/mL (≈ 876 µM)	128 µg/mL (≈ 876 µM)					MIC (Aspergillus niger [15]): 32 µg/mL (≈ 219 µM)
CCCCCCCCCCCCCCCCCc1nnc2ccncc2n1	128 µg/mL (≈ 345 µM)	128 µg/mL (≈ 345 µM)				128 µg/mL (≈ 345 µM)	128 µg/mL (≈ 345 µM)	128 µg/mL (≈ 345 µM)	> 128 µg/mL	> 128 µg/mL	
c1ccc2cc(-c3nnc4ccncc4n3)ccc2c1	128 µg/mL (≈ 496 µM)	128 µg/mL (≈ 496 µM)				128 µg/mL (≈ 496 µM)	128 µg/mL (≈ 496 µM)	128 µg/mL (≈ 496 µM)	> 128 µg/mL	> 128 µg/mL	
Cc1nnc2ccnc(C)c2n1			128 µg/mL (≈ 799 µM)	8 µg/mL (≈ 49.9 µM)	8 µg/mL (≈ 49.9 µM)		64 µg/mL (≈ 400 µM)				MIC (Kluyveromyces marxianus [12]): 8 µg/mL (≈ 49.9 µM); MIC (Candida albicans [14]): 8 µg/mL (≈ 49.9 µM); MIC (Candida tropicalis [16]): 8 µg/mL (≈ 49.9 µM)
CN1CCN(/C=C/c2nnc3ccncc3n2)CC1	128 µg/mL (≈ 499 µM)	128 µg/mL (≈ 499 µM)				128 µg/mL (≈ 499 µM)		128 µg/mL (≈ 499 µM)	32 µg/mL (≈ 125 µM)	32 µg/mL (≈ 125 µM)	MIC (Aspergillus niger [11]): 64 µg/mL (≈ 250 µM)
c1cc2nnc(C3CCC3)nc2cn1		32 µg/mL (≈ 172 µM)				16 µg/mL (≈ 85.9 µM)		16 µg/mL (≈ 85.9 µM)	32 µg/mL (≈ 172 µM)	32 µg/mL (≈ 172 µM)	MIC (Candida albicans [14]): 8 µg/mL (≈ 43 µM); MIC (Aspergillus niger [4]): 16 µg/mL (≈ 85.9 µM)
Fc1ccc(-c2nnc3ccncc3n2)c(F)c1		16 µg/mL (≈ 65.5 µM)	16 µg/mL (≈ 65.5 µM)	8 µg/mL (≈ 32.8 µM)	2 µg/mL (≈ 8.19 µM)	32 µg/mL (≈ 131 µM)					MIC (Candida albicans [13]): 16 µg/mL (≈ 65.5 µM); MIC (Aspergillus niger [4]): 16 µg/mL (≈ 65.5 µM)
c1ccc(-c2ccc(-c3nnc4ccncc4n3)cc2)cc1	128 µg/mL (≈ 450 µM)	128 µg/mL (≈ 450 µM)				128 µg/mL (≈ 450 µM)		128 µg/mL (≈ 450 µM)	> 128 µg/mL	> 128 µg/mL	MIC (Aspergillus niger [11]): 64 µg/mL (≈ 225 µM)
NYSTATIN	16 µg/mL	16 µg/mL			32 µg/mL	8 µg/mL	16 µg/mL	16 µg/mL	> 128 µg/mL	> 128 µg/mL	MIC (Candida parapsilosis): 16 µg/mL; MIC (Trichophyton benhamiae [17]): 16 µg/mL
